From ChEMBL document CHEMBL1132495, “Alpha(2) adrenoceptor agonists as potential analgesic agents. 1. (Imidazolylmethyl)oxazoles and -thiazoles” (J Med Chem, 1999)

Tests used:
[1] = target: T1, Adrenergic receptor alpha-2 (Rattus norvegicus, UniProt P22086+P19328+P22909); experiment: In vitro binding affinity against alpha-2 adrenergic receptor in rat
T1 sequence (P22086 whole entry): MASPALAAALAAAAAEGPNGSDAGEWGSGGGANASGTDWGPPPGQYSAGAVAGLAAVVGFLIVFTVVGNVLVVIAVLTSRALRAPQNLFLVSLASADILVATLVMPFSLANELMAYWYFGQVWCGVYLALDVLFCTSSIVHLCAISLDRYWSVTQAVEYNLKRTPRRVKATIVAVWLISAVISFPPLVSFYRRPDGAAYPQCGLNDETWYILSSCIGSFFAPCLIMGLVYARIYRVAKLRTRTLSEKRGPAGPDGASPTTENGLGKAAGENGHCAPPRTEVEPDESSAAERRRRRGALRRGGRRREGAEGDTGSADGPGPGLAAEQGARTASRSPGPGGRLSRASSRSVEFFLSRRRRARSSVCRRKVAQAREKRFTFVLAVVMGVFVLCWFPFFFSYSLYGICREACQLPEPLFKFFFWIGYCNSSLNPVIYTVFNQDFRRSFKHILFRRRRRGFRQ
T1 sequence (P19328 whole entry): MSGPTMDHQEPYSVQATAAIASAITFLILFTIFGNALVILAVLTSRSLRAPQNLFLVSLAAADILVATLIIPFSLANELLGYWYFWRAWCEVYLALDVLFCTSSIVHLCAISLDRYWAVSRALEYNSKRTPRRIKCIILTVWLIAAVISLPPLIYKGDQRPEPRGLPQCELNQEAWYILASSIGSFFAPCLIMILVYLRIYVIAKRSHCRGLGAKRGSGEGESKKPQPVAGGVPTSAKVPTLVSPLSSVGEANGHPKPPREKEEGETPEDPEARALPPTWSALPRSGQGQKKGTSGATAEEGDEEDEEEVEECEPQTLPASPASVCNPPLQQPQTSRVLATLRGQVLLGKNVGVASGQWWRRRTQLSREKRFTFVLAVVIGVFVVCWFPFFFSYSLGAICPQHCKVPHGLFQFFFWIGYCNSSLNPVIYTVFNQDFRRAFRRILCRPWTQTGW
T1 sequence (P22909 whole entry): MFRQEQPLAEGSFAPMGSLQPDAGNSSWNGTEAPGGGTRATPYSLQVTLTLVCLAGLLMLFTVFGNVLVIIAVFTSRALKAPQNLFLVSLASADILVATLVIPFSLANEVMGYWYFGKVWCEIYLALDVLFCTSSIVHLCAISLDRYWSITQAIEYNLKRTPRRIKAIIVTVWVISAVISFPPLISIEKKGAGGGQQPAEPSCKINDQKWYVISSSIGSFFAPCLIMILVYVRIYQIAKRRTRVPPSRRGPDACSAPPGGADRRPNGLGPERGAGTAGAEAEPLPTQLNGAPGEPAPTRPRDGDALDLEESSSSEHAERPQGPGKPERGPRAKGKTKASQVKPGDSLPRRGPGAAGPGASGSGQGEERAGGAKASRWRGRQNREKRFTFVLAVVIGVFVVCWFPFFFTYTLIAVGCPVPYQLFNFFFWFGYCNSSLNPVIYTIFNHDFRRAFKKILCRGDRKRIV
Procedure, shortened: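 Rat cortex synaptic membranes (male Wistar rats, 150-250 g; homogenized in HEPES-sucrose, spun at 1000g then 42000g, pellet washed in 3 mM K phosphate pH 7.5 with 30 min 25 °C preincubation). Displacement of [3H]p-aminoclonidine (0.1 nM), 20 min at 25 °C; filtration, scintillation counting. 8-10 concentrations in triplicate; Ki from single-site fit, nonspecific binding as fitted parameter.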

[2] = organism: Mus musculus; experiment: Mouse Acetylcholine-induced Abdominal Irritant Test activity (MAIT); assay type: functional; details: Abdomen
Procedure, shortened: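 Male CD-1 mice, 18-24 g, fed ad libitum until testing. Compound or vehicle given orally by gavage; at set intervals afterwards, acetylcholine bromide 5.5 mg/kg i.p. Mice observed in bell jars for a single abdominal response; % antinociception per dose taken from responder counts. ED50 with 95% confidence limits by Litchfield-Wilcoxon probit analysis, including a chi-square test for linearity.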

[3] = organism: Mus musculus; experiment: Mouse Acetylcholine-induced Abdominal Irritant Test activity(MAIT) of the compound.; details: Abdomen

Row | Structure (SMILES) | Ki [1] | ED50 [2] | ED50 [3]
1 | CCc1nc(Cc2c[nH]cn2)sc1C | 18 nM | > 30 mg/kg | –
2 | CCc1sc(C)nc1Cc1c[nH]cn1 | 10 nM | 2.3 mg/kg | –
3 | CCc1nc(CC)c(Cc2c[nH]cn2)s1 | 23 nM | > 30 mg/kg | –
4 | CCc1nc(C(C)c2c[nH]cn2)c(CC)s1 (centres undefined) | 407 nM | 16 mg/kg | –
5 | CC(C)c1nc(Cc2c[nH]cn2)c(C(C)C)o1 | 714 nM | 6.9 mg/kg | –
6 | CCc1nc(Cc2c[nH]cn2)c(C)s1 | 57 nM | > 30 mg/kg | –
7 | CCc1nc(Cc2c[nH]cn2)c(CC)o1 | 58 nM | 2.8 mg/kg | –
8 | CCc1nc(Cc2cn[nH]n2)c(CC)s1 | > 1000 nM | > 30 mg/kg | –
9 | CCc1nc(CC)c(C(C)c2c[nH]cn2)s1 (centres undefined) | 97 nM | > 30 mg/kg | –
10 | CCc1nc(Cc2ncc[nH]2)c(CC)s1 | > 1000 nM | > 30 mg/kg | –
11 | CCc1nc(Cc2nc[nH]n2)c(CC)s1 | > 1000 nM | > 30 mg/kg | –
12 | CCc1sc(Cc2c[nH]cn2)nc1C | 18 nM | 2.8 mg/kg | –
13 | CCc1csc(Cc2c[nH]cn2)n1 | 36 nM | > 30 mg/kg | –
14 | CCc1nc(Cc2c[nH]cn2)sc1CC | 86 nM | > 30 mg/kg | –
15 | Cc1nc(Cc2c[nH]cn2)c(C)o1 | > 1000 nM | > 30 mg/kg | –
16 | Cc1nc(C)c(C(c2ccccc2)c2c[nH]cn2)s1 (centres undefined) | 269 nM | > 30 mg/kg | –
17 | Cc1nc(Cc2c[nH]cn2)c(C)s1 | 38 nM | > 30 mg/kg | –
18 | CCc1nc(Cc2c[nH]cn2)c(C(C)C)s1 | 235 nM | 25.3 mg/kg | –

Row | Structure (SMILES) | Ki [1] | ED50 [2] | ED50 [3]
19 | c1nc(Cc2nc3c(s2)CCC3)c[nH]1 | 28 nM | > 30 mg/kg | –
20 | CCc1cnc(Cc2c[nH]cn2)s1 | 381 nM | > 30 mg/kg | –
21 | c1ccc2sc(Cc3c[nH]cn3)nc2c1 | 18 nM | > 30 mg/kg | –
22 | c1nc(Cc2nc3c(s2)CCCC3)c[nH]1 | 110 nM | > 30 mg/kg | –
23 | CCc1sc(C(C)C)nc1Cc1c[nH]cn1 | 28 nM | 7.5 mg/kg | –
24 | CCCCc1nc(Cc2c[nH]cn2)c(CCCC)s1 | 35 nM | > 30 mg/kg | –
25 | CCc1sc(C(F)(F)F)nc1Cc1c[nH]cn1 | 320 nM | 20.3 mg/kg | –
26 | CCCc1nc(Cc2c[nH]cn2)c(CCC)s1 | 97 nM | 30 mg/kg | –
27 | Cc1nc(Cc2c[nH]cn2)sc1C | 11 nM | 1.7 mg/kg | –
28 | Cc1nc(C)c(Cc2c[nH]cn2)s1 | 8 nM | 1 mg/kg | –
29 | CCc1nc(Cc2c[nH]cn2)c(CC)s1 | 17 nM | 1.8 mg/kg | –
30 | CCc1nc(C(Cc2ccccc2)c2c[nH]cn2)c(CC)s1 (centres undefined) | 37 nM | > 30 mg/kg | –
31 | CCc1sc(-c2ccccc2)nc1Cc1c[nH]cn1 | 13 nM | 15 mg/kg | –
32 | Cc1nc(C)c(C(C)c2c[nH]cn2)s1 (centres undefined) | 60 nM | > 30 mg/kg | –
33 | CC(C)c1nc(Cc2c[nH]cn2)c(C(C)C)s1 | 285 nM | 23.8 mg/kg | –
34 | Cc1cccc(C(C)c2c[nH]cn2)c1C (single isomer, unassigned) [DEXMEDETOMIDINE] | 0.015 nM | – | 0.09 mg/kg
35 | CCc1nc(Cc2[nH]cnc2C)c(CC)s1 [ENTRY 68 A] | 53 nM | – | –
